Experiments:
[1] = biological target: T1, Human immunodeficiency virus type 1 integrase (Human immunodeficiency virus 1, UniProt Q7ZJM1); assay: Inhibition of 3'-processing activity of HIV1 integrase
Method in brief: (§1)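 Then 20 nM 5′-32P-labeled 21-mer oligonucleotide added for 1 h. Quenched with formamide loading dye. % inhibition from 19-mer (3′-processing) or strand transfer product fractions versus DNA-alone and DNA+IN controls. IC50 from log concentration versus % inhibition plot.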

[2] = biological target: T1, Human immunodeficiency virus type 1 integrase; assay: Inhibition of strand transfer activity of HIV1 integrase; method in brief: as §1

T1 sequence (Q7ZJM1 whole entry): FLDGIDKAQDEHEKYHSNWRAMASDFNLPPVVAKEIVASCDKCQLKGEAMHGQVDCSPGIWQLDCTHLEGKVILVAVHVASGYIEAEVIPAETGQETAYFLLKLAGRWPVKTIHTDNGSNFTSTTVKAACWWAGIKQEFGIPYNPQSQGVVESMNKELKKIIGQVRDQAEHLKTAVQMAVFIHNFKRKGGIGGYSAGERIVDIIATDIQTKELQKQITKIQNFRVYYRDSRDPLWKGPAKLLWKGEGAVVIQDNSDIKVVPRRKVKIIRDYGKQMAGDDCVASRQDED

IC50 [1] [µM] | IC50 [2] [µM] | Structure (SMILES)
> 100 | > 100 | COC(=O)c1c(NC(=O)CC2Nc3ccccc3NC2=O)sc2c1CCCC2 (centres undefined)
> 100 | > 100 | COc1ccc(C2C(C(=O)c3ccccc3)=C(O)C(=O)N2CCCO)cc1OC (centres undefined)
850 | 350 | O=c1oc2c(CN(CCO)CCO)c(O)ccc2cc1-c1nc2ccccc2s1
> 100 | > 100 | O=C(NCCCO)c1ccc(CSc2nc(O)c3c4c(sc3n2)CCC4)cc1
> 1000 | > 1000 | O=C(C1=C(O)C(=O)N(CCCN2CCOCC2)C1c1ccccc1F)c1ccc(F)cc1 (centres undefined)
> 100 | > 100 | CCOC(=O)c1c(NC(=O)CC2Sc3ccc(C(F)(F)F)cc3NC2=O)sc2c1CCCC2 (centres undefined)
> 1000 | > 1000 | CCN(CC)CCN1C(=O)C(O)=C(C(=O)c2ccccc2)C1c1ccc(OC)cc1OC (centres undefined)
90 | 56 | CCOC(=O)c1c(NC(=O)c2cc3ccccc3oc2=O)sc(C(N)=O)c1C
> 1000 | > 1000 | COc1ccc(C2C(C(=O)c3ccc(F)cc3)=C(O)C(=O)N2CCN(C)C)cc1OC (centres undefined)
> 1000 | 630 | COc1ccc(C(=O)C2=C(O)C(=O)N(CCN3CCNCC3)C2c2ccccc2F)cc1 (centres undefined)
> 100 | > 100 | O=C(O)CCC(=O)Nc1ccc(S(=O)(=O)Nc2ccc(F)cc2)cc1
> 1000 | > 1000 | Cc1ccc(C(=O)C2=C(O)C(=O)N(CCN(C)C)C2c2ccccc2F)cc1 (centres undefined)
> 1000 | 395 | COc1ccc(C2C(C(=O)c3ccco3)=C(O)C(=O)N2CCN2CCOCC2)c(OC)c1 (centres undefined)
100 | 23 | COCCCNS(=O)(=O)c1ccc(Oc2cc(O)c3c(c2O)C(=O)c2ccccc2C3=O)cc1
> 100 | > 100 | NCCCCCCNC(=O)c1c(O)oc2ccccc2c1=O
> 100 | > 100 | COc1cccc2cc(-c3csc(Nc4cccc(O)c4)n3)c(=O)oc12
> 100 | > 100 | O=C(O)CCC(=O)Nc1ccc(Cl)c(NC(=O)Cc2ccccc2)c1
> 100 | 40 | CCOC(=O)C1=C(O)/C(=C\c2ccc(CNC(=O)C(=O)Nc3ccccc3)o2)N=C1C
53 | 10 | Oc1ccc(C(c2c[nH]c3ccccc23)c2c[nH]c3ccccc23)cc1O
> 100 | > 100 | COc1cc(C(c2c[nH]c3ccccc23)c2c[nH]c3ccccc23)ccc1OCC(=O)O
18 | 9 | NCCCNc1ccc2c3c(nn2CCNCCO)-c2c(O)ccc(O)c2C(=O)c13 [PIROXANTRONE]
> 100 | > 100 | CN(C)CCCN1C(=O)C(O)=C(C(=O)c2cccs2)C1c1cccs1 (centres undefined)
